Data from ChEMBL document CHEMBL4689842, “EUbOPEN Chemogenomics Library wave 1” (2021).

Test system: HEK-293T
Assay: Multiplex assay against HEK293T;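 for Population Tubulin-Different-Phenotype (%): share of the cells with healthy nuclei that show this phenotype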
Format: toxicity, cell-based
Details: human
In short: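 Tubulin, mitochondrial-mass and membrane-permeability phenotypes are per cents of healthy-nucleus cells. Cells were gated by CellPathfinder machine learning into Hoechst high-intensity objects or normal cells, normal cells into healthy, pyknosed or fragmented nuclei, and pyknosed cells into mitotic or apoptotic. Before that, live cells stained at seeding with Hoechst33342, BioTracker Green Microtubule Cytoskeleton Dye, MitoTracker Red and Annexin V Alexa Fluor 680 were imaged on a CQ1 microscope at 37°C and 5% CO2 after compound addition.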

[1] = 12 h, 1 µM, compound concentration 1 uM, replicate 1
[2] = 12 h, 1 µM, compound concentration 1 uM, replicate 2
[3] = 12 h, 10 µM, compound concentration 10 uM, replicate 1
[4] = 12 h, 10 µM, compound concentration 10 uM, replicate 2
[5] = 24 h, 1 µM, compound concentration 1 uM, replicate 1
[6] = 24 h, 1 µM, compound concentration 1 uM, replicate 2
[7] = 24 h, 10 µM, compound concentration 10 uM, replicate 1
[8] = 24 h, 10 µM, compound concentration 10 uM, replicate 2
[9] = 48 h, 1 µM, compound concentration 1 uM, replicate 1
[10] = 48 h, 1 µM, compound concentration 1 uM, replicate 2
[11] = 48 h, 10 µM, compound concentration 10 uM, replicate 1
[12] = 48 h, 10 µM, compound concentration 10 uM, replicate 2

Structure (SMILES): CCCCN(CC)c1nc(C)nc2c1c(C)cn2-c1c(C)cc(C)cc1C.Cl
- Population Apoptotic (%) [1]: 49%
- Population Fragmented Nuclei (%) [1]: 15%
- Population Healthy Nuclei (%) [1]: 45%
- Population Hoechst High Intensity Objects (%) [1]: 16%
- Population Membrane Permeable-Phenotype (%) [1]: 5%
- Population Mitochondria Different-Phenotype (%) [1]: 79%
- Population Mitotic Cells (%) [1]: 50%
- Population Normal (%) [1]: 83%
- Population Pyknosed Nuclei (%) [1]: 39%
- Population Tubulin-Different-Phenotype (%) [1]: 32%
- Total Cell Count [1]: 241
- Population Apoptotic (%) [2]: 11%
- Population Fragmented Nuclei (%) [2]: 5%
- Population Healthy Nuclei (%) [2]: 43%
- Population Hoechst High Intensity Objects (%) [2]: 1%
- Population Membrane Permeable-Phenotype (%) [2]: 6%
- Population Mitochondria Different-Phenotype (%) [2]: 11%
- Population Mitotic Cells (%) [2]: 88%
- Population Normal (%) [2]: 98%
- Population Pyknosed Nuclei (%) [2]: 51%
- Population Tubulin-Different-Phenotype (%) [2]: 17%
- Total Cell Count [2]: 240
- Population Apoptotic (%) [3]: 59%
- Population Fragmented Nuclei (%) [3]: 13%
- Population Hoechst High Intensity Objects (%) [3]: 8%
- Population Membrane Permeable-Phenotype (%) [3]: 1%
- Population Mitochondria Different-Phenotype (%) [3]: 95%
- Population Mitotic Cells (%) [3]: 40%
- Population Normal (%) [3]: 91%
- Population Pyknosed Nuclei (%) [3]: 49%
- Population Tubulin-Different-Phenotype (%) [3]: 75%
- Total Cell Count [3]: 236
- Population Apoptotic (%) [4]: 27%
- Population Fragmented Nuclei (%) [4]: 7%
- Population Healthy Nuclei (%) [4]: 37%
- Population Hoechst High Intensity Objects (%) [4]: 7%
- Population Membrane Permeable-Phenotype (%) [4]: 6%
- Population Mitochondria Different-Phenotype (%) [4]: 68%
- Population Mitotic Cells (%) [4]: 72%
- Population Normal (%) [4]: 92%
- Population Pyknosed Nuclei (%) [4]: 54%
- Population Tubulin-Different-Phenotype (%) [4]: 60%
- Total Cell Count [4]: 211
- Population Apoptotic (%) [5]: 48%
- Population Fragmented Nuclei (%) [5]: 16%
- Population Healthy Nuclei (%) [5]: 41%
- Population Hoechst High Intensity Objects (%) [5]: 13%
- Population Membrane Permeable-Phenotype (%) [5]: 4%
- Population Mitochondria Different-Phenotype (%) [5]: 61%
- Population Mitotic Cells (%) [5]: 51%
- Population Normal (%) [5]: 86%
- Population Pyknosed Nuclei (%) [5]: 42%
- Population Tubulin-Different-Phenotype (%) [5]: 36%
- Total Cell Count [5]: 247
- Population Apoptotic (%) [6]: 15%
- Population Fragmented Nuclei (%) [6]: 4%
- Population Healthy Nuclei (%) [6]: 61%
- Population Hoechst High Intensity Objects (%) [6]: 1%
- Population Membrane Permeable-Phenotype (%) [6]: 9%
- Population Mitochondria Different-Phenotype (%) [6]: 13%
- Population Mitotic Cells (%) [6]: 84%
- Population Normal (%) [6]: 98%
- Population Pyknosed Nuclei (%) [6]: 33%
- Population Tubulin-Different-Phenotype (%) [6]: 21%
- Total Cell Count [6]: 308
- Population Apoptotic (%) [7]: 64%
- Population Fragmented Nuclei (%) [7]: 10%
- Population Hoechst High Intensity Objects (%) [7]: 9%
- Population Membrane Permeable-Phenotype (%) [7]: 1%
- Population Mitochondria Different-Phenotype (%) [7]: 95%
- Population Mitotic Cells (%) [7]: 35%
- Population Normal (%) [7]: 90%
- Population Pyknosed Nuclei (%) [7]: 37%
- Population Tubulin-Different-Phenotype (%) [7]: 89%
- Population Apoptotic (%) [8]: 29%
- Population Fragmented Nuclei (%) [8]: 4%
- Population Healthy Nuclei (%) [8]: 51%
- Population Hoechst High Intensity Objects (%) [8]: 6%
- Population Membrane Permeable-Phenotype (%) [8]: 4%
- Population Mitochondria Different-Phenotype (%) [8]: 73%
- Population Mitotic Cells (%) [8]: 70%
- Population Normal (%) [8]: 93%
- Population Pyknosed Nuclei (%) [8]: 44%
- Population Tubulin-Different-Phenotype (%) [8]: 81%
- Total Cell Count [8]: 231
- Population Apoptotic (%) [9]: 43%
- Population Fragmented Nuclei (%) [9]: 20%
- Population Healthy Nuclei (%) [9]: 46%
- Population Hoechst High Intensity Objects (%) [9]: 12%
- Population Membrane Permeable-Phenotype (%) [9]: 2%
- Population Mitochondria Different-Phenotype (%) [9]: 26%
- Population Mitotic Cells (%) [9]: 56%
- Population Normal (%) [9]: 87%
- Population Pyknosed Nuclei (%) [9]: 32%
- Population Tubulin-Different-Phenotype (%) [9]: 22%
- Total Cell Count [9]: 315
- Population Apoptotic (%) [10]: 15%
- Population Fragmented Nuclei (%) [10]: 7%
- Population Healthy Nuclei (%) [10]: 82%
- Population Hoechst High Intensity Objects (%) [10]: 3%
- Population Membrane Permeable-Phenotype (%) [10]: 4%
- Population Mitochondria Different-Phenotype (%) [10]: 8%
- Population Mitotic Cells (%) [10]: 84%
- Population Normal (%) [10]: 96%
- Population Pyknosed Nuclei (%) [10]: 10%
- Population Tubulin-Different-Phenotype (%) [10]: 17%
- Total Cell Count [10]: 539
- Population Apoptotic (%) [11]: 49%
- Population Fragmented Nuclei (%) [11]: 13%
- Population Healthy Nuclei (%) [11]: 67%
- Population Hoechst High Intensity Objects (%) [11]: 9%
- Population Membrane Permeable-Phenotype (%) [11]: 3%
- Population Mitochondria Different-Phenotype (%) [11]: 74%
- Population Mitotic Cells (%) [11]: 50%
- Population Normal (%) [11]: 90%
- Population Pyknosed Nuclei (%) [11]: 19%
- Population Tubulin-Different-Phenotype (%) [11]: 70%
- Total Cell Count [11]: 365
- Population Apoptotic (%) [12]: 36%
- Population Fragmented Nuclei (%) [12]: 7%
- Population Healthy Nuclei (%) [12]: 74%
- Population Hoechst High Intensity Objects (%) [12]: 2%
- Population Membrane Permeable-Phenotype (%) [12]: 0%
- Population Mitochondria Different-Phenotype (%) [12]: 54%
- Population Mitotic Cells (%) [12]: 63%
- Population Normal (%) [12]: 97%
- Population Pyknosed Nuclei (%) [12]: 18%
- Population Tubulin-Different-Phenotype (%) [12]: 67%
- Total Cell Count [12]: 337
